Source: PubChem BioAssay
Rpn11 inh: inhibitors of human proteasome Rpn11 | O00487 | human 26S proteasome, Ub4-pepOG fluorescence polarization; 20S core pre-blocked with epoxomicin | inhibition, % at 20 µM | actives 0.59% (n = 360,000) | AID 588493;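 active means inhibition at 20 µM, scaled to each plate's controls, above about 33%, limit read from the data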
Scp1 inh: blocks human Scp-1 phosphatase activity | Q9GZU7 | Recombinant Scp1, phosphopeptide, malachite green phosphate absorbance | inhibition, % at 20 µM | actives 0.88% (n = 340,000) | AID 493091;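 active means inhibition above about 50% at 20 µM, limit read from the data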
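Test system: SCP-1 catalytic domain; Buffer or medium: Acidic Tris acetate buffer with magnesium and detergent; Also added: Phosphorylated 17-residue peptide substrate; Compound: single 20 µM dose, 1% DMSO; Schedule: enzyme reaction 45 min at room temperature, colour 5 min, stabilisation 30 min; Signal: Phosphate-binding colour reagent, absorbance read at 630 nm.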
LMPTP block: blocks human LMPTP phosphatase | P24666 | recombinant LMPTP-A, OMFP fluorogenic substrate, fluorescence intensity | inhibition, % at 20 µM | actives 0.22% (n = 360,000);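 active means compounds that cut the enzyme signal by at least half of the control window in the single-dose screen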
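Buffer or medium: Bis-Tris pH 6.0, DTT, detergent; Assay system: LMPTP-A enzyme; Quantity: 0.625 nM enzyme; Detection: endpoint fluorescence intensity; Times: 50 min dark incubation at room temperature; Controls: substrate-only low control, DMSO enzyme-plus-substrate high control; Doses: single 20 µM dose; Read-out: percent inhibition versus substrate-only and uninhibited controls; Reagent: 400 µM OMFP.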
SUMO1-SIM PPI: modulators of human SUMO1-mediated protein-protein interactions; P63165; SUMO1 binding to a labelled peptide, TR-FRET, 1 h; inhibition, % at 20 µM; actives 0.33% (n = 360,000); in the data active means inhibition above about 37%
DNMT1 inh: inhibitors of human DNMT1; inhibition (reported as % activation of signal), % at 10 µM; DNMT1 molecular beacon, Hinp1I cleavage, fluorescence; actives 0.83% (n = 360,000); P26358; AID 588458; in the data active means inhibition above about 50%
STEP block: inhibitors of human striatal-enriched phosphatase STEP | actives 0.25% (n = 360,000) | AID 588621 | inhibition, % at 20 µM | P54829 | recombinant STEP, OMFP fluorogenic substrate, fluorescence;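 active means inhibition at 20 µM, scaled per plate between control wells, above about 37%, limit read from the data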
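Assay system: isolated STEP enzyme. Buffer or medium: pH 6.0 Bis-Tris with DTT and Tween 20. Also added: fluorogenic phosphatase substrate OMFP at 25 µM final. Dosing: 20 µM, 1% DMSO. Timing: 20 min reaction, room temperature, in the dark. Measured by: fluorescence intensity, excitation 480 nm, emission 540 nm. Evaluation: normalized % inhibition.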
Rpn11 confirm: Rpn11 inhibition confirmation, single concentration. inhibition, % at 20 µM. purified human 26S proteasome, Ub4-pepOG fluorescence polarization; proteasome pretreated with epoxomicin. actives 29% (n = 1,900). shares compounds with Rpn11 inh
MMP-2 counter: counter-screen for RPN11 inhibitors: inhibition of human MMP-2 | shares compounds with Rpn11 inh | recombinant MMP-2, FRET peptide cleavage fluorescence | inhibition, % at 20 µM | actives 4% (n = 1,900) | AID 602330;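 further: human MMP-2 activated beforehand with APMA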
Thrombin FP: thrombin (bovine) inhibition counter-screen | shares compounds with Rpn11 inh | bovine thrombin cleavage of Ub4-pepOG, fluorescence polarization | inhibition, % at 20 µM | actives 13% (n = 1,900) | AID 602333;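 active means mean inhibition at least 40% at 20 µM, or signal 3 deviations below plate average, so some actives read negative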
Target sequence (P00735 whole entry, looked up): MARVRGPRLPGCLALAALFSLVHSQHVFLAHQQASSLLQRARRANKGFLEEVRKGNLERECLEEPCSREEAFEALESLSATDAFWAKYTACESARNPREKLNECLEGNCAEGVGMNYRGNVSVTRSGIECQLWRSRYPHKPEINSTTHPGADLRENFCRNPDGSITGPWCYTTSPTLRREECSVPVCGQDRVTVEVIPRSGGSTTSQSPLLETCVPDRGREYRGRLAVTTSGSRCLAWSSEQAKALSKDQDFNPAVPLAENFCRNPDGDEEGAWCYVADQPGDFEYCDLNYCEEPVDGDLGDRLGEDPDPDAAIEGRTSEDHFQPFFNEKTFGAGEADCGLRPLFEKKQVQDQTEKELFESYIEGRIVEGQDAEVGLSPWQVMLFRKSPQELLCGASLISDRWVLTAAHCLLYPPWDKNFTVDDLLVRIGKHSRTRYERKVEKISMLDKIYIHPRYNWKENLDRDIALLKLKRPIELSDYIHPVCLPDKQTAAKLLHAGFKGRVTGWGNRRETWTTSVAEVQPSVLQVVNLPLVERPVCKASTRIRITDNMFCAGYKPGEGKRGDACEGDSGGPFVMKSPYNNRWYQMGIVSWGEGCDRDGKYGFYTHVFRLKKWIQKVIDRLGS
Large screens that a line does not name were inactive (follow-up assays come after a bar, where shown). The list is not random: actives were taken first. Their share in the collection is about 2.3%. Unless noted, no stated cut-off is given here; in the data, active means inhibition above about 40%; inactive means the rest.

COc1ccc(N2C(=O)CCC(C(=O)Nc3cccc(C)n3)C2c2ccc(OC)c(OC)c2)cc1 (stereo unspecified)	Rpn11 inh active | Rpn11 confirm inactive | MMP-2 counter inactive | Thrombin FP inactive
CSc1ccc(NC(=O)C(C)N2CCN(C)CC2)cc1 (stereo unspecified)	none
Cc1ccc(S(=O)(=O)N2[C@@H](c3ccccc3F)C(C(=O)O)=CC[C@H]2c2cccs2)cc1	none
C=CCn1c(SCC(=O)N2CCN(c3ccccc3)CC2)nc2c([nH]c3ccccc32)c1=O	none
O=C(NC1CCCCC1)c1cccc2c1C(=O)c1ccc(N3CCCC3)cc1S2(=O)=O	none (not shown: Rpn11 inh)
CCc1ccc(/C=C2\SC(=S)N(CCC(=O)N3CCN(C)CC3)C2=O)cc1	Rpn11 inh 51 | Rpn11 confirm 70 | MMP-2 counter inactive | Thrombin FP 54
Clc1cccc(-c2nc3ccc(Br)cn3c2Cc2ccccc2)c1	Rpn11 inh 49.9 (no result: Scp1 inh) | Rpn11 confirm inactive | MMP-2 counter inactive | Thrombin FP inactive
O=c1[nH]c(=S)[nH]c2c1C(c1ccc(Br)cc1)c1c([nH]c(=S)[nH]c1=O)O2	Rpn11 inh 140.7, Scp1 inh 97.5, LMPTP block 68.1, SUMO1-SIM PPI 115.3, DNMT1 inh 67.4, STEP block 91.8 | Rpn11 confirm 49.0 | MMP-2 counter inactive | Thrombin FP inactive
COc1ccc(Cn2c(-c3ccco3)nc3oc4ccccc4c(=O)c3c2=O)cc1	none
COc1cc(-c2nnc(SCC(=O)NC3CCCC3)n2C)cc(OC)c1O	none
Cc1cc(C(=O)N/N=C/c2ccco2)n[nH]1	none
C#CCOCCOCCOCCNc1nc(N2CCN(C(=O)CCCCCCCCCCNC(=O)[C@H](CCCCN)n3cc(CCO)nn3)CC2)nc(N2CCN(C(=O)CCCCCCCCCCNC(=O)[C@@H]([C@H](C)O)n3cc(C)nn3)CC2)n1	none
CC(=O)C1=C(C)NC(SCC(=O)c2ccc(Cl)cc2Cl)=C(C#N)C1c1ccco1 (stereo unspecified)	Rpn11 inh 50 | Rpn11 confirm inactive | MMP-2 counter inactive | Thrombin FP inactive
CN(C)/N=C/C=C1\CC/C(=C\c2ccc(Br)cc2)C1=O	none
CCc1nc2c(OCc3ccccc3)cccn2c1N(Cc1ccccc1)C(C)=O	none (no result: Scp1 inh)
CCOc1ccc2nc(Nc3nc(CSc4nnnn4-c4ccccc4)cc(=O)[nH]3)nc(C)c2c1	Rpn11 inh 38 | Rpn11 confirm inactive | MMP-2 counter inactive | Thrombin FP inactive
CC(C)(C)OC(=O)C[C@@H]1C/C=C\C[C@H](CC(=O)N[C@@H](CO)Cc2ccccc2)C(=O)N[C@H](C(C)(C)C)COC1=O	none
COc1ccc(N=c2ssnc2Cl)cc1	none
COc1ccc(C2OC(=O)CC2C(=O)NCc2ccc(Cl)cc2)cc1OC (stereo unspecified)	none
COc1ccccc1N=c1scc(-c2ccc3c(c2)NC(=O)CO3)n1CC1CCCO1 (stereo unspecified)	none
CC(C)N(C(=O)[C@H]1CC(CC(=O)NCc2cccc(C(F)(F)F)c2)C(=O)N2CCc3c([nH]c4ccccc34)[C@]12C)C(C)C (stereo partly specified)	none
N=C1/C(=C\c2ccc(SCc3ccccc3)o2)C(=O)N=C2SC(CC(=O)N3CCOCC3)=NN12	Rpn11 inh 41 | Rpn11 confirm inactive | MMP-2 counter inactive | Thrombin FP inactive
COc1ccccc1NC(=O)c1cc(N)cc(C(=O)Nc2ccccc2OC)c1	none
CC(C)C[C@H]1CN(CCCC[C@@H]2CNC(=O)C(=O)N2CC2CCCCC2)C(=O)C(=O)N1CCc1ccc(O)cc1	none (no result: Rpn11 inh, Scp1 inh, DNMT1 inh, STEP block)
COc1cc(/C=C2/SC(=S)N(CC(=O)O)C2=O)ccc1OC(=O)c1ccco1	Rpn11 inh 45.0 | Rpn11 confirm inactive | MMP-2 counter inactive | Thrombin FP inactive
O=C(CSc1nc2ccccc2o1)Nc1nc2c(s1)CCCC2	Rpn11 inh 96 | Rpn11 confirm 49 | MMP-2 counter inactive | Thrombin FP inactive
CCCCCC(=O)NC(NC(=S)N1CCOCC1)C(Cl)(Cl)Cl (stereo unspecified)	none
Cc1ccc(S(=O)(=O)NN2C(=O)/C(=C/c3cccc(F)c3)SC2=S)cc1	none
COc1ccc(-[n+]2c(C)cc(/C=C3\Sc4ccccc4N3C)cc2C)cc1	Rpn11 inh 83 (no result: Scp1 inh) | Rpn11 confirm 50 | MMP-2 counter inactive | Thrombin FP inactive
CCC1=[N+](CC(=O)c2ccc(C)cc2)CCn2cccc21	Rpn11 inh 75.4 | Rpn11 confirm inactive | MMP-2 counter inactive | Thrombin FP inactive
O=c1nc(/C=C/c2cc([N+](=O)[O-])ccc2Cl)cc(C(F)(F)F)[nH]1	none
COc1cc(NC(=O)CN(C)S(=O)(=O)c2ccc(C)cc2)cc(OC)c1	Rpn11 inh 38 | Rpn11 confirm inactive | MMP-2 counter inactive | Thrombin FP inactive
COc1ccc(NC(=O)c2cc3ccccc3cc2OC)cc1	none
COc1ccc(NC(=O)CN(C)S(=O)(=O)c2ccc(Cl)cc2)c([N+](=O)[O-])c1	Rpn11 inh 39 | Rpn11 confirm inactive | MMP-2 counter inactive | Thrombin FP inactive
CC[n+]1c(/C=C(\C)SC)sc2ccccc21	none
O=C(NCCCN1CCOCC1)c1cccc(NC(=O)c2ccccc2)c1	Rpn11 inh 46 | Rpn11 confirm inactive | MMP-2 counter inactive | Thrombin FP inactive
N#Cc1c(-c2ccco2)cc(C2CC2)nc1N	Rpn11 inh 41.6 | Rpn11 confirm inactive | MMP-2 counter inactive | Thrombin FP inactive
O=C(Nc1ccc(Cl)cc1)/C(=C/c1cccc(O)c1)c1nc2ccccc2s1	Rpn11 inh 46.0 | Rpn11 confirm inactive | MMP-2 counter inactive | Thrombin FP inactive
NCCCC[C@@H]1NC(=O)c2cc([N+](=O)[O-])cc(I)c2SC[C@@H](C(N)=O)NC(=O)[C@H](Cc2ccc(O)cc2)NC1=O	Rpn11 inh 44 | Rpn11 confirm inactive | MMP-2 counter inactive | Thrombin FP inactive
COc1ccc(/C=C2/SC(=S)N(CCCC(=O)Nc3ccc(O)cc3)C2=O)cc1OC	Rpn11 inh 44.7 | Rpn11 confirm 60.7 | MMP-2 counter inactive | Thrombin FP 42.3
CCCCCCN1C=CC=C/C1=C\C=C(C#N)C#N	Rpn11 inh 62.0 | Rpn11 confirm inactive | MMP-2 counter inactive | Thrombin FP inactive
